Assay results from ChEMBL document CHEMBL1124144, “Electrophysiologic and antiarrhythmic activities of 4-amino-N-[2-(diethylamino)ethyl]-3,5-dimethylbenzamide, a sterically hindered procainamide analogue” (1988).

Tests used:
Canis lupus familiaris [1] = organism: Canis lupus familiaris; experiment: (§1) Sodium channel inactivating potency at 3*10e-4 M; type: functional
Outline: (§2)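 Recovery from sodium-channel inactivation in paced canine Purkinje fibres: a premature S2 stimulus was given immediately after full repolarization. It was expressed as the ratio of premature to paced action potential rate of rise. Drug was present at 3 × 10^-4 M final, read after ~30 min. Each cell was its own control. Values are mean ± SEM, four or five experiments.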

Canis familiaris [2] = organism: Canis familiaris; experiment: Effective refractory period at 3 x 10e-4 M in Canine Purkinje fibers; type: functional, Canis lupus familiaris, Purkinje fiber
Outline: (§3)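 Canine Purkinje fibres superfused with Tyrode's solution (K+ 4.0, Mg2+ 1.0, Ca2+ 4.0, HCO3- 18.0, glucose 5.5 mM), paced at 1000 ms cycle length with 0.5-ms pulses at 1.5× threshold. Transmembrane potentials were recorded with 3 M KCl microelectrodes. Drug was added to the superfusate at 3 × 10^-4 M final and read at stable effect (~30 min). Each cell served as its own control. Values are mean ± SEM, four or five experiments, five tissues per drug from different dogs. Compared by ANOVA/Fisher's LSD.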

Canis familiaris [3] = experiment: Effective refractory period when no compound was administered in Canine Purkinje fibers; type: functional, Canis lupus familiaris, Purkinje fiber; outline: as §3
Canis familiaris [4] = organism: Canis familiaris; experiment: Action potential duration at 3 x 10e-4 M measured at 70% repolarization; type: functional, Canis lupus familiaris; outline: as §3
Canis familiaris [5] = organism: Canis familiaris; experiment: Percent change of action potential duration at 3 x 10e-4 M, measured at 95% repolarization in Canine Purkinje fibers; type: functional, Canis lupus familiaris, Purkinje fiber; outline: as §3
Canis lupus familiaris [6] = organism: Canis lupus familiaris; experiment: Sodium channel inactivating potency in the absence of compound (control); type: functional; outline: as §2
Canis familiaris [7] = experiment: Action potential duration when no compound was administered in Canine Purkinje fibers measured at 95% repolarization; type: functional, Canis lupus familiaris, Purkinje fiber; outline: as §3
Canis familiaris [8] = experiment: Percent change in maximal upstroke velocity when 3*10e-4 M compound was administered in Canine Purkinje fibers; type: functional; details: Canis lupus familiaris; Purkinje fiber; outline: as §3
Canis familiaris [9] = organism: Canis familiaris; experiment: Percent change of resting potential at 3 x 10e-4 M in Canine Purkinje fibers; type: functional, Canis lupus familiaris, Purkinje fiber; outline: as §3
Canis familiaris [10] = experiment: Resting potential when no compound was administered in Canine Purkinje fibers; type: functional, Canis lupus familiaris, Purkinje fiber; outline: as §3
Canis familiaris [11] = organism: Canis familiaris; experiment: Percent change of effective refractory period at 3 x 10e-4 M, in Canine Purkinje fibers; type: functional, Canis lupus familiaris, Purkinje fiber; outline: as §3
Canis familiaris [12] = organism: Canis familiaris; experiment: Amplitude at 3 x 10e-4 M concentration in Canine Purkinje fibers; type: functional, Canis lupus familiaris, Purkinje fiber; outline: as §3
Canis familiaris [13] = organism: Canis familiaris; experiment: Action potential duration at 3 x 10e-4 M measured at 95% repolarization in Canine Purkinje fibers; type: functional, Canis lupus familiaris, Purkinje fiber; outline: as §3
Canis lupus familiaris [14] = organism: Canis lupus familiaris; experiment: as §1; type: functional; outline: as §2; remark: listed apart in the source
Canis familiaris [15] = organism: Canis familiaris; experiment: Percent change of amplitude at 3 x 10e-4 M concentration in Canine Purkinje fibers; type: functional, Canis lupus familiaris, Purkinje fiber; outline: as §3
Canis familiaris [16] = experiment: Amplitude when no compound was administered in Canine Purkinje fibers; type: functional, Canis lupus familiaris, Purkinje fiber; outline: as §3
Canis familiaris [17] = experiment: Effect on ouabain-induced arrhythmias in pentobarbital anesthetized dogs; type: functional, Canis lupus familiaris
Outline: (§4)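 Male beagles (12–15 kg) were given pentobarbital 35 mg/kg iv plus 5 mg/kg 15 min later. Ouabain went into the cephalic vein at 50 µg/kg, then 10 µg/kg every 15 min (extra 5 µg/kg if needed) until arrhythmia was sustained. After 30 min of arrhythmia, drug in water was infused iv at 200 µg/kg/min, raised to 500 µg/kg/min after 10 min, until conversion to sinus rhythm. n = 5.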

Canis familiaris [18] = experiment: Maximal upstroke velocity when no compound was administered in Canine Purkinje fibers; type: functional; details: Canis lupus familiaris; Purkinje fiber; outline: as §3
Canis familiaris [19] = experiment: Effect on conversion dose required for arrhythmias in pentobarbital anesthetized dogs; type: functional, Canis lupus familiaris; outline: as §4
Canis familiaris [20] = experiment: Action potential duration when no compound was administered in Canine Purkinje fibers measured at 70% repolarization; type: functional, Canis lupus familiaris, Purkinje fiber; outline: as §3
Canis familiaris [21] = organism: Canis familiaris; experiment: Resting potential at 3 x 10e-4 M in Canine Purkinje fibers; type: functional, Canis lupus familiaris, Purkinje fiber; outline: as §3
Canis familiaris [22] = experiment: Maximal upstroke velocity when 3*10e-4 M compound was administered in Canine Purkinje fibers; type: functional; details: Canis lupus familiaris; Purkinje fiber; outline: as §3
Canis familiaris [23] = organism: Canis familiaris; experiment: Percent change of action potential duration at 3 x 10e-4 M, measured at 70% repolarization; type: functional, Canis lupus familiaris; outline: as §3
Rattus norvegicus [24] = experiment: Plasma concentration in rat 4 hr after administration at a dose of 25 mg/kg; type: functional, organism-based; set-up: dose 25 mg/kg
Outline: (§5)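 Fischer 344 rats were given 25 mg/kg in water iv via the jugular vein, three per group. Plasma was taken by cardiac puncture at set times. Parent drug and N-acetyl metabolite were quantified by GC with a nitrogen-phosphorus detector after alkaline extraction with an internal standard. The assay was linear 1–10 µg/mL. Values are mean ± SEM.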

Rattus norvegicus [25] = experiment: Plasma concentration in rat 2 hr after administration at a dose of 25 mg/kg; type: functional, organism-based; set-up: dose 25 mg/kg; outline: as §5
Rattus norvegicus [26] = experiment: Plasma concentration in rat 30 minutes after administration at a dose of 25 mg/kg; type: functional, organism-based; set-up: dose 25 mg/kg; outline: as §5

SMILES	Na+ inactivation (Canis lupus familiaris [1])	ERP (Canis familiaris [2]) [ms]	ERP (Canis familiaris [3]) [ms]	APD70 (Canis familiaris [4]) [ms]	APD95 (Canis familiaris [5]) [%]	Na+ inactivation (Canis lupus familiaris [6])	APD95 (Canis familiaris [7]) [ms]	Vmax (Canis familiaris [8]) [%]	Resting potential (Canis familiaris [9]) [%]	Resting potential (Canis familiaris [10]) [mV]	ERP (Canis familiaris [11]) [%]	Amplitude (Canis familiaris [12]) [mV]	APD95 (Canis familiaris [13]) [ms]	Amplitude (Canis familiaris [15]) [%]	Amplitude (Canis familiaris [16]) [mV]	Ouabain dose (Canis familiaris [17]) [mg/kg]	Vmax (Canis familiaris [18]) [V s-1]	Conversion dose (Canis familiaris [19]) [mg/kg]	APD70 (Canis familiaris [20]) [ms]	Resting potential (Canis familiaris [21]) [mV]	further results
CCN(CC)CCNC(=O)c1ccc(N)c(C)c1	0.88	283	303	244	-7	0.96	363	-39	-4	-89	-6	114	336	-12	129	0.065	462	18.3	292	-85	Na+ inactivation (Canis lupus familiaris [14]): -9%; Vmax (Canis familiaris [22]): 282 V s-1; APD70 (Canis familiaris [23]): -16%
CCN(CC)CCNC(=O)c1ccc(N)cc1 [PROCAINAMIDE]	0.96	321	308	284	5	1	347	-31	-2	-93	6	119	361	-7	127	0.068	501	19	285	-91	Plasma concentration (Rattus norvegicus [24]): 2.3 µg/mL; Na+ inactivation change (Canis lupus familiaris [1]): -3%; Plasma concentration (Rattus norvegicus [25]): 0.36 µg/mL; Plasma concentration (Rattus norvegicus [26]): 2.29 µg/mL; Vmax (Canis familiaris [22]): 345 V s-1; APD70 (Canis familiaris [23]): 1%
CCN(CC)CCNC(=O)c1cc(C)c(N)c(C)c1	0.91	282	351	227	-17	0.99	426	-38	-12	-92	-18	117	353	-11	131	0.069	632	14.3	363	-81	Na+ inactivation (Canis lupus familiaris [14]): -7%; Vmax (Canis familiaris [22]): 387 V s-1; APD70 (Canis familiaris [23]): -37%
